Measured values as given in ChEMBL document CHEMBL3864147, “Antioxidant and anti-inflammatory neolignans from the seeds of hawthorn” (Bioorg Med Chem Lett, 2016).

Experiments:
[1] = Antiinflammatory activity in mouse RAW264.7 cells assessed as inhibition of LPS-induced nitric oxide production at 50 uM after 24 hrs by Griess assay relative to control; type: functional; details: RAW264.7, 24 h
In short: (§1)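 RAW264.7 cells (5 × 10^5/mL) pre-treated with samples at 100, 50, 10 or 1 µM, then LPS (100 ng/mL) for 24 h. Nitrite in medium measured by mixing with equal volume Griess reagent (1% sulfanilamide in 5% H3PO4, 0.1% N-naphthyl-ethylenediamine), 10 min at 37 °C, absorbance 540 nm; quantified against NaNO2 standard curve; minocycline as positive control.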

[2] = Antiinflammatory activity in mouse RAW264.7 cells assessed as inhibition of LPS-induced TNFalpha production after 24 hrs by ELISA; type: functional, cell-based; details: RAW264.7, 24 h
In short: (§2)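 RAW264.7 cells plated at 5 × 10^5/mL, pre-treated with samples at 100, 50, 10 or 1 µM, then stimulated with LPS (100 ng/mL) for 24 h. TNF-α in the medium measured by ELISA kit per manufacturer's instructions and quantified from a standard curve; silybin as positive control.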

[3] = Antiinflammatory activity in mouse RAW264.7 cells assessed as inhibition of LPS-induced TNFalpha production at 10 uM after 24 hrs by ELISA relative to control; type: functional; details: RAW264.7, 24 h; in short: as §2
Mus musculus = organism: Mus musculus; test: Cytotoxicity against mouse RAW264.7 cells assessed as effect on cell viability at 100 uM preincubated for 1 hr followed by LPS stimulation measured after 24 hrs by MTT assay; type: toxicity, cell-based; details: raw264.7, 24 h
In short: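 RAW264.7 cells in DMEM with 10% FBS and penicillin/streptomycin at 37 °C, 5% CO2, seeded 5 × 10^5 cells/well; treated with samples (100 µM) 1 h, then LPS (100 ng/mL) 24 h. MTT (0.25 mg/mL) added for 4 h; formazan read at 540 nm; untreated cells as control.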

[4] = Antioxidant activity assessed as ABTS radical scavenging activity after 30 mins; type: functional
In short: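 ABTS radical generated by 7 mM ABTS plus 2.4 mM potassium persulfate, 12 h dark at room temperature, diluted in ethanol to OD 0.700 at 734 nm. Samples at several concentrations mixed with ABTS+ solution, 30 min at 37 °C, read at 734 nm; ethanol blank; percent scavenging calculated relative to blank.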

[5] = Antiinflammatory activity in mouse RAW264.7 cells assessed as inhibition of LPS-induced nitric oxide production at 100 uM after 24 hrs by Griess assay relative to control; type: functional; details: RAW264.7, 24 h; in short: as §1
[6] = Antioxidant activity assessed as ferric ion reducing activity by measuring Fe2+ levels using fe3+-TPTZ at 750 ug/ml after 30 mins by FRAP assay; type: functional
In short: (§3)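 FRAP reagent: 300 mM acetate buffer pH 3.6, 10 mM TPTZ in 40 mM HCl, 20 mM FeCl3. Sample (3000, 1500, 750, 375 µg/mL solutions) mixed with reagent, 30 min at 37 °C, absorbance 593 nm. Values expressed as µM Fe2+ from FeSO4 calibration curve (5–450 µM).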

[7] = Antiinflammatory activity in mouse RAW264.7 cells assessed as inhibition of LPS-induced nitric oxide production at 1 uM after 24 hrs by Griess assay relative to control; type: functional; details: RAW264.7, 24 h; in short: as §1
[8] = Antiinflammatory activity in mouse RAW264.7 cells assessed as inhibition of LPS-induced TNFalpha production at 50 uM after 24 hrs by ELISA relative to control; type: functional; details: RAW264.7, 24 h; in short: as §2
[9] = Antiinflammatory activity in mouse RAW264.7 cells assessed as inhibition of LPS-induced nitric oxide production after 24 hrs by Griess assay; type: functional, cell-based; details: RAW264.7, 24 h; in short: as §1
[10] = Antioxidant activity assessed as DPPH radical scavenging activity incubated in dark for 30 mins; type: functional
In short: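 Samples (0.4 mM stock, 5–40 µL series) and DPPH (2 mM stock, 20 µL) in ethanol, made to 200 µL with ethanol; incubated 30 min in dark at 37 °C; absorbance at 517 nm. Ethanol replaced sample as blank.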

[11] = Antioxidant activity assessed as ferric ion reducing activity by measuring Fe2+ levels using fe3+-TPTZ at 1500 ug/ml after 30 mins by FRAP assay; type: functional; in short: as §3
[12] = Antioxidant activity assessed as ferric ion reducing activity by measuring Fe2+ levels using fe3+-TPTZ at 3000 ug/ml after 30 mins by FRAP assay; type: functional; in short: as §3
[13] = Antiinflammatory activity in mouse RAW264.7 cells assessed as inhibition of LPS-induced TNFalpha production at 1 uM after 24 hrs by ELISA relative to control; type: functional; details: RAW264.7, 24 h; in short: as §2
[14] = Antiinflammatory activity in mouse RAW264.7 cells assessed as inhibition of LPS-induced nitric oxide production at 10 uM after 24 hrs by Griess assay relative to control; type: functional; details: RAW264.7, 24 h; in short: as §1
[15] = Antioxidant activity assessed as ferric ion reducing activity by measuring Fe2+ levels using fe3+-TPTZ at 375 ug/ml after 30 mins by FRAP assay; type: functional; in short: as §3
[16] = Antiinflammatory activity in mouse RAW264.7 cells assessed as inhibition of LPS-induced TNFalpha production at 100 uM after 24 hrs by ELISA relative to control; type: functional; details: RAW264.7, 24 h; in short: as §2

SMILES | inhibition at 50 µM [1] [%] | IC50 [2] [µM] | inhibition at 10 µM [3] [%] | Activity (Mus musculus) | IC50 [4] [µM] | inhibition at 100 µM [5] [%] | Activity [6] [µmol/L] | inhibition at 1 µM [7] [%] | inhibition at 50 µM [8] [%] | IC50 [9] [µM] | IC50 [10] [µM] | Activity [11] [µmol/L] | Activity [12] [µmol/L] | inhibition at 1 µM [13] [%] | inhibition at 10 µM [14] [%] | Activity [15] [µmol/L] | inhibition at 100 µM [16] [%]
CCO[C@H](c1ccc(O[C@@H](CO)[C@@H](O)c2ccc(O)c(OC)c2)c(OC)c1)[C@H](CO)c1ccc(O)c(OC)c1 | 44.1 | > 100 | -1.9 | Non-Toxic | 7.9 | 55.1 | 65.1 | 3.7 | 14.2 | 76.3 | 56.8 | 108 | 135 | 0.4 | 15.5 | 33.5 | 27.7
COc1cc([C@H](O)[C@@H](CO)Oc2ccc([C@@H](O)[C@@H](CO)c3ccc(O)c(OC)c3)cc2OC)ccc1O | 49.2 | > 100 | 4.1 | Non-Toxic | 4.4 | 68.9 | 42.2 | 2.6 | 15.1 | 50.5 | 68.6 | 89.9 | 132 | 2.2 | 14.3 | 29.1 | 32.1
Cc1c(C)c2c(c(C)c1O)CCC(C)(C(=O)O)O2 (stereo unspecified) [TROLOX] | – | – | – | – | 18.2 | – | 96.9 | – | – | – | 30.2 | 185 | 172 | – | – | 51.7 | –
CCO[C@H](c1ccc(O[C@@H](CO)[C@@H](OC)c2ccc(O)c(OC)c2)c(OC)c1)[C@H](CO)c1ccc(O)c(OC)c1 | 37.2 | > 100 | 2.1 | Non-Toxic | 6.3 | 56.2 | 66.3 | 2.5 | 13.2 | 80.5 | 81.6 | 99.2 | 129 | 0.2 | 16.1 | 34.5 | 22.5
COc1cc([C@@H](O)[C@@H](CO)Oc2ccc([C@@H](O)[C@H](O)CO)cc2OC)ccc1O | 2.6 | 94.2 | 21.2 | Non-Toxic | 10.7 | 4.4 | 18.5 | -1.2 | 30.8 | > 100 | 89 | 26 | 66.3 | 2.4 | -2.9 | 12 | 52.5
COc1cc([C@@H](O)[C@H](CO)Oc2ccc([C@@H](OC)[C@H](CO)c3ccc(O)c(OC)c3)cc2OC)ccc1O | 34.2 | > 100 | 3.2 | Non-Toxic | 5.9 | 57.3 | 89.5 | 7 | 5.2 | 97.3 | 43.6 | 121 | 116 | 1.3 | 19.2 | 60.8 | 18.4
COc1cc(C2Oc3cc([C@H]4Oc5cc(O)cc(O)c5C(=O)[C@@H]4O)ccc3OC2CO)ccc1O (stereo partly specified) [SILIBININ] | – | 69.2 | 27 | – | – | – | – | – | 47 | – | – | – | – | 10.3 | – | – | 53.8
COc1cc([C@@H](O)[C@@H](CO)Oc2c(OC)cc([C@@H](O)[C@H](O)CO)cc2OC)ccc1O | 1.1 | > 100 | 14.1 | Non-Toxic | 11.8 | 2.7 | 60 | -3.1 | 23.2 | > 100 | 138 | 89.1 | 127 | 2.3 | -1.8 | 37.1 | 45.8
CCO[C@H](c1ccc(O[C@@H](CO)[C@@H](O)c2ccc(O)c(OC)c2)c(OC)c1)[C@@H](CO)c1ccc(O)c(OC)c1 | 40.2 | > 100 | 3.1 | Non-Toxic | 7.1 | 62.6 | 62.7 | 4.7 | 11.4 | 66.4 | 79.6 | 96.8 | 134 | -2.2 | 18.2 | 38.6 | 29.2
COc1cc([C@@H](CO)[C@H](OC)c2ccc(O[C@H](CO)[C@@H](O)c3ccc(O)c(OC)c3)c(OC)c2)ccc1O | 42.1 | > 100 | 2.9 | Non-Toxic | 7.8 | 61.2 | 73 | 5.7 | 9.3 | 62.9 | 67.2 | 106 | 128 | -1.2 | 22.1 | 45.8 | 17.1
CN(C)c1ccc(O)c2c1C[C@H]1C[C@H]3[C@H](N(C)C)C(O)=C(C(N)=O)C(=O)[C@@]3(O)C(O)=C1C2=O [MINOCYCLINE] | 51.8 | – | – | – | – | 59.7 | – | 15.6 | – | 55.1 | – | – | – | – | 22.7 | – | –
COc1cc([C@@H](O)[C@H](CO)Oc2c(OC)cc([C@@H](O)[C@H](O)CO)cc2OC)ccc1O | 2.7 | > 100 | 13.7 | Non-Toxic | 10.7 | 3.4 | 58.1 | 0.6 | 28.2 | > 100 | 114 | 84.6 | 119 | 5.1 | 1.3 | 35.9 | 47
COc1cc([C@H](OC)[C@@H](CO)Oc2ccc([C@@H](O)[C@H](O)CO)cc2OC)ccc1O | 3.2 | 76.1 | 18.9 | Non-Toxic | 10.8 | 7 | 50.5 | -1.3 | 37.2 | > 100 | 109 | 74.1 | 105 | 3.1 | -0.5 | 29.9 | 57.7
